Consider two molecules from publication PMC11964553 (Materials Today Bio, 2025).

The structures appear in SMILES notation.

The nature of data set [1]: Plasma pharmacokinetics in orthotopic 4T1 tumor-bearing mice. It is filed as in vivo, BALB/c mice.
The conditions of data set [2]: cited from earlier work.
Data set [3] can be described thus: Tissue quantification of Om and As in tumor. It is filed as in vivo, BALB/c mice. Summed up: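 Orthotopic 4T1-luc tumor-bearing female BALB/c mice were dosed i.v. with free drug combination or co-loaded liposome. Tumor and organs were collected at 1, 2, 4, 6, 8, 10, 12 and 24 h, weighed, and homogenized in cold methanol at 4 °C, then spun at 12,000 rpm for 10 min at 4 °C. The pellet was re-extracted with cold chloroform and the supernatants pooled. Parameters came from a non-compartmental model; n = 6.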

Usually AUC stands for concentration integrated over time. A lower AUC goes with less exposure. The term Cmax denotes the peak of the concentration-time curve. The term MRT denotes a mean duration of stay, worked out from the concentration-time curve. The term Tmax denotes the time from dosing to the highest level. As usually defined, the half-life is how long it takes for the measured level to halve. In the case of `O=C1CCC[C@@H]2[C@H]3CCC[N+]4([O-])CCC[C@@H](CN12)[C@@H]34` (stereo partly drawn) [Free Om, oxymatrine], in data set [1] (BALB/c, mouse, iv, 2 mg/kg), the AUC amounted to 1.01 ± 0.25 ng·h/mL, the Cmax worked out at 1.75 ± 0.31 ng/mL, the mean residence time MRT turned out to be 2.12 ± 1.19 h and the Tmax is 0.17 ± 0.01 h. For the same molecule, the half-life in data set [1] (BALB/c, mouse, iv, 2 mg/kg) was 5.66 ± 2.12 h. Further, the “log partition coefficient (log P)” value in data set [2] is given as “low”. In data set [3] (BALB/c, mouse, iv, 2 mg/kg), this molecule returned an AUC of 6.09 ± 3.96 ng·h/mL, a Cmax of 0.92 ± 0.43 ng/mL and a mean residence time MRT of 6.95 ± 2.83 h.
For `CC(C)(O)[C@@H]1CC[C@](C)([C@H]2[C@@H](O)C[C@@]3(C)[C@@H]4C[C@H](O[C@@H]5O[C@H](CO)[C@@H](O)[C@H](O)[C@H]5O)[C@H]5C(C)(C)[C@@H](O[C@@H]6OC[C@@H](O)[C@H](O)[C@H]6O)CC[C@@]56C[C@@]46CC[C@]23C)O1` [Free As, Astragaloside IV], the “Cmax of As in plasma” value in data set [1] (i.v. 2.0 mg/kg Om and 1.5 mg/kg As, 4T1 tumor-bearing mice, n = 6) came to 52.22 ± 9.04 ng/mL. Also, in data set [1] (i.v., n = 6), the “MRT of As in plasma” value was 1.73 ± 0.50 h, the “Tmax of As in plasma” value is listed as 0.17 ± 0.01 h and the “t1/2 of As in plasma” value is listed as 1.73 ± 1.03 h. Further, in data set [1] (time 0–24 h, i.v., n = 6), the “AUC of As in plasma” value was 38.77 ± 12.39 ng·h/mL. In data set [2], the Solubility result is reported as “poor solubility”. Further, in data set [3] (i.v., n = 6), the “Cmax of As in tumor” value came to 0.64 ± 0.26 ng/mL and the “MRT of As in tumor” value worked out at 5.36 ± 2.05 h. Further, the “AUC of As in tumor” value in data set [3] (time 0–24 h, i.v., n = 6) was 6.04 ± 2.43 ng·h/mL.
